Activity calls are given as the source filed them.

The test system of assay [1] is Rattus norvegicus. The assay is described as follows: Estimated dose giving an approximately maximal decrease of the DA synthesis rate; I = Inactive (>45 umol/kg). The assay is classed as functional, organism-based. The essentials: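 Male Sprague-Dawley rats (200–350 g) pretreated with reserpine. Compounds dissolved in saline and given sc at four to six dose levels. Aromatic L-amino acid decarboxylase inhibited with NSD 1015 (100 mg/kg ip, 30 min before death). Brain DOPA measured spectrophotometrically as an index of DA synthesis rate. Experiments run 9–12 a.m. Dose read from separate dose–response curves for each brain area.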

Assay [2] deals with Rattus norvegicus. As to the kind of experiment: Estimated dose giving a half-maximal decrease of the DA synthesis rate in the limbic system of rat brain; I = Inactive (>45 umol/kg). The assay is classed as functional, organism-based. The essentials:
(§1)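 Male Sprague–Dawley rats (200–350 g) were reserpinized, then given the drug sc in saline at four to six dose levels. NSD 1015 (100 mg/kg ip) was given 30 min before death to block decarboxylase. DOPA accumulation was measured spectrophotometrically in the limbic system and striatum as an index of DA synthesis rate. ED50 and ED100 were read from separate dose–response curves for each brain area. Experiments ran 9–12 a.m.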

The test system of assay [3] is Rattus norvegicus. The assay is described as follows: Estimated dose giving a half-maximal decrease of the DA synthesis rate in the striatum of rat brain; I = Inactive (>45 umol/kg). The assay is classed as functional, organism-based. The essentials: as §1
The species entered for assay [4] is Rattus norvegicus. As to the kind of experiment: Estimated dose giving a half-maximal decrease of the DA synthesis rate in the limbic system of rat brain. The assay is classed as functional. The essentials: as §1
Assay [5] is filed under the species Rattus norvegicus. The assay is described as follows: Motor activity in reserpinized rats at the biochemical ED50 dose level expressed as accumulation counts per 60 min. The assay is classed as functional. The essentials:
(§2)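 Male Sprague–Dawley rats (200–350 g) pretreated with reserpine 10 mg/kg ip 6 h beforehand. Drugs in saline given sc at doses matching the biochemical ED50 and ED100 for the DA-synthesis decrease. Each rat was caged singly in a photocell motility meter right after dosing and counts were accumulated over 60 min, testing between 1 and 6 p.m. Means ± SEM, n = 3–4, compared by ANOVA then Student's t test.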

The species named for assay [6] is Canis familiaris. The assay is described as follows: Total dose at which the animal vomits. The assay is classed as functional, Canis lupus familiaris. The essentials:
(§3)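 Four female beagles (8–15 kg) with free access to food and water, not pretreated. Drug was infused iv at constant rate into the cephalic vein. The rate (k0) was set so that vomiting would be expected about 10 min after the start of infusion. The total dose infused at vomiting was recorded. Relative k0 is the compound's k0 divided by the apomorphine k0.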

The species named for assay [7] is Rattus norvegicus. The assay is described as follows: Estimated dose giving an approximately maximal decrease of the DA synthesis rate. The assay is classed as functional. The essentials: as §1
Assay [8] is filed under the species Rattus norvegicus. The assay is described as follows: Estimated dose giving a half-maximal decrease of the DA synthesis rate in the striatum of rat brain. The assay is classed as functional. The essentials:
as §1

The species entered for assay [9] is Rattus norvegicus. The assay is described as follows: Motor activity in reserpinized rats at the biochemical ED100 dose level expressed as accumulation counts per 60 min. The assay is classed as functional. The essentials:
as §2

The test system of assay [10] is Canis familiaris. The assay is described as follows: Relative rate of administration of compound in dogs. The assay is classed as functional, Canis lupus familiaris. The essentials: as §3
Assay [11] is filed under the species Canis familiaris. The assay is described as follows: Emetic activity in dogs given as total dose at which the animal vomits. The assay is classed as functional, Canis lupus familiaris. The essentials:
as §3

A further assay deals with Canis lupus familiaris. As to the kind of experiment: Emetic activity in dogs by constant-rate intravenous infusion was measured.

`CCCN(CCC)CC1CCc2c(O)cccc2C1` (centres undefined): in the assay with Rattus norvegicus [1], the ED100 entry is “inactive”. In addition, the ED50 result in the assay on Rattus norvegicus [2] and in the assay on Rattus norvegicus [3] was “inactive” throughout.

On to `CCCN(CCC)C1Cc2cccc(O)c2C1` (centres undefined), for which the ED50 – broadly, the dose that gives a 50% effect, or the effect in half of the subjects – is 0.059 µmol/kg in the assay filed under Rattus norvegicus [4] and 0.063 µmol/kg in the assay listed under Rattus norvegicus [8]. Besides, the results for the Accumulation counts in the assay filed under Rattus norvegicus [5] and in the assay listed under Rattus norvegicus [9] were 13 and 108, respectively. The same compound showed a TED in the assay listed under Canis familiaris [6] of 25 nM/kg. In the assay filed under Rattus norvegicus [7], the ED100 is 350 nM/kg.

With `CCCN(CCC)C1Cc2ccc(O)cc2C1` (centres undefined), the 50% effective dose (ED50) is 1.25 µmol/kg in the assay listed under Rattus norvegicus [4] and 1.44 µmol/kg in the assay listed under Rattus norvegicus [8]. Besides, the Accumulation counts in the assay listed under Rattus norvegicus [5] was found to be 23; in the assay listed under Rattus norvegicus [9] it was 89. Also, the rel ko with Canis familiaris [10] was found to be 9.9. The ED100 in the assay filed under Rattus norvegicus [7] was 6500 nM/kg. This compound also displayed a TED in the assay listed under Canis familiaris [11] of 247 nM/kg.

With `CCCN(CCC)C1CCc2c(O)cccc2C1` (centres undefined) [5-OH-DPAT], the values for the ED50 in the assay filed under Rattus norvegicus [4] and in the assay listed under Rattus norvegicus [8] were 0.011 µmol/kg and 0.009 µmol/kg, respectively. For the same compound, the Accumulation counts is on record as 25 in the assay listed under Rattus norvegicus [5] and 76 in the assay listed under Rattus norvegicus [9]. Further, the TED in the assay listed under Canis familiaris [6] came to 4.7 nM/kg. In the assay filed under Rattus norvegicus [7], the ED100 is 40 nM/kg.

As to `CCCN(CCC)CC1Cc2cccc(O)c2C1` (centres undefined), the figures for the ED50 in the assay filed under Rattus norvegicus [4] and in the assay filed under Rattus norvegicus [8] were 0.67 µmol/kg and 0.96 µmol/kg, respectively. Also, the Accumulation counts was 25 in the assay listed under Rattus norvegicus [5] and 89 in the assay listed under Rattus norvegicus [9]. Besides, in the assay on Canis familiaris [10], the rel ko was found to be 9.1. Besides, the ED100 in the assay listed under Rattus norvegicus [7] was 4500 nM/kg. Further, the TED in the assay filed under Canis familiaris [11] was 292 nM/kg.

Consider `CCCN(CCC)C1CCCc2c(O)cccc2C1` (centres undefined), for which the ED100 result in the assay with Rattus norvegicus [1] is “inactive”. Also, the ED50 result in the assay with Rattus norvegicus [2] and in the assay with Rattus norvegicus [3] was “inactive” in each case.

In the case of `CN1CCc2cccc3c2[C@H]1Cc1ccc(O)c(O)c1-3` [APOMORPHINE], the ED50 is 0.041 µmol/kg in the assay filed under Rattus norvegicus [4] and 0.044 µmol/kg in the assay filed under Rattus norvegicus [8]. For the same compound, the figures for the Accumulation counts in the assay listed under Rattus norvegicus [5] and in the assay filed under Rattus norvegicus [9] were 24 and 64, respectively. The compound further came in with a rel ko in the assay with Canis lupus familiaris of 1. Also, the TED in the assay listed under Canis familiaris [6] was 32.3 nM/kg. In addition, the ED100 in the assay filed under Rattus norvegicus [7] is 230 nM/kg.

These data come from ChEMBL document CHEMBL1121814, “Monophenolic 2-(dipropylamino)indans and related compounds: central dopamine-receptor stimulating activity” (1981).
